These results are taken from ChEMBL document CHEMBL3232756, “Synthesis and biological evaluation of N-dehydrodipeptidyl-N,N'-dicyclohexylurea analogs” (Eur J Med Chem, 2014).

For data set [1], the system named is Mus musculus. The data set is described as follows: Acute toxicity in Swiss albino mouse assessed as mortality up to 1500 mg/kg, po. Type of data set: organism-based. Further details: dose 1500 mg/kg, route oral. Particulars: in vivo. The gist of the method:
(§1)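 Swiss albino mice (6–8 weeks, 25–30 g) were dosed orally at 500, 1000 or 1500 mg/kg, following OECD guidelines. Body weight, food and water intake, behavioural patterns and mortality were recorded and compared with a control group.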

Data set [2] relates to Mus musculus. The data set is described as follows: Acute toxicity in Swiss albino mouse assessed as gross behavioral changes up to 1500 mg/kg, po. Format: organism-based. Also on record: dose 1500 mg/kg, route oral. The note with it: in vivo. Put shortly: as §1
Data set [3] deals with Rattus norvegicus. The data set is described as follows: Antiinflammatory activity in Wister rat assessed as inhibition of carrageenan-induced paw edema at 100 mg/kg, po administered 1 hr before carrageenan challenge measured after 3 hrs by plethysmograph analysis. Format: functional. Put shortly:
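Rats of either sex, 150–220 g, food withheld 4 h. Compound or diclofenac sodium 100 mg/kg p.o., or 0.5% sodium CMC at 10 ml/kg as vehicle control, given 1 h before 0.05 ml of 1% carrageenan subplantar into the right hind paw. Paw volume read by water-displacement plethysmograph at 0, 30, 60, 120 and 180 min. % edema inhibition = 100(1−Vt/Vc); n=5, control n=6; ANOVA/Dunnett.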
For orientation: The carrageenan paw model is a standard test of acute inflammation.

The subject of data set [4] is Mus musculus. The data set is described as follows: Analgesic activity in Swiss albino mouse assessed as inhibition of acetic acid-induced writhing response at 100 mg/kg, po administered 1 hr before acetic acid challenge after 5 mins. Type of data set: functional. In general terms: An intraperitoneal irritant provokes the stretching counted in writhing tests.
The test system of data set [5] is Bacillus subtilis. The data set is described as follows: Antimicrobial activity against Bacillus subtilis MTCC 441 at 0.02 ml of 1 mg/ml after 24 hrs by cup plate method. Type of data set: functional. Particulars: MTCC 441, 24 h, read-out: DIZ. The gist of the method:
(§2)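 Cup-plate diffusion on Mueller-Hinton/nutrient agar swab-streaked with suspension, 6 mm cups bored. Each compound at 1 mg/ml in DMSO, 0.02 ml per cup; DMSO as solvent control. Amoxicillin for bacteria and fluconazole for fungi at 200 and 500 respectively as references. Incubation 37 °C for 24 h. Inhibition zone diameter in mm, triplicate, mean ± SD.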

Data set [6] has as its system Staphylococcus aureus. The data set is described as follows: Antimicrobial activity against Staphylococcus aureus MTCC 96 at 0.02 ml of 1 mg/ml after 24 hrs by cup plate method. Type of data set: functional. The note with it: MTCC 96, 24 h, read-out: DIZ. The gist of the method: as §2
For data set [7], the system named is Pseudomonas aeruginosa. The data set is described as follows: Antimicrobial activity against Pseudomonas aeruginosa MTCC 1688 at 0.02 ml of 1 mg/ml after 24 hrs by cup plate method. Format: functional. The note with it: MTCC 1688, 24 h, read-out: DIZ. The gist of the method: as §2
Data set [8] deals with Escherichia coli. The data set is described as follows: Antimicrobial activity against Escherichia coli ESS 2231 at 0.02 ml of 1 mg/ml after 24 hrs by cup plate method. Format: functional. The note with it: ESS 2231, 24 h, read-out: DIZ. Put shortly: as §2
Data set [9] relates to Aspergillus niger. Briefly: Antimicrobial activity against Aspergillus niger MTCC 292 at 0.02 ml of 1 mg/ml after 24 hrs by cup plate method. Type of data set: functional. Particulars: MTCC 292, 24 h, read-out: DIZ. The gist of the method:
as §2

Data set [10] relates to Candida albicans. The data set is described as follows: Antimicrobial activity against Candida albicans MTCC 227 at 0.02 ml of 1 mg/ml after 24 hrs by cup plate method. Type of data set: functional. The note with it: MTCC 227, 24 h, read-out: DIZ. Put shortly:
as §2

Data set [11] can be described thus: Cytotoxicity against brine shrimps larvae assessed as mortality after 24 hrs. Type of data set: organism-based. Particulars: artemia, in vivo; read-out: ED50. The gist of the method:
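Shrimp eggs were hatched in filtered artificial sea water (38 g sea salt/L) in a divided tank. Larvae were exposed in vials at several concentrations under a lamp, and survivors were counted 24 h later. ED50 and 95% confidence intervals were derived from % larvae surviving by Finney probit analysis.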

Data set [12] concerns Radical scavenging activity. Briefly: Antioxidant activity assessed as DPPH radical scavenging activity after 20 to 30 mins. Format: functional. Put shortly:
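Test solution (2 ml at 25, 50, 75, 100, 125) mixed with 2 ml ethanolic DPPH, held in the dark at ambient temperature 20–30 min, then A517 read against an ethanol blank. Tocopherol used as standard. % scavenging = (Acontrol−Atest)/Acontrol×100, run in triplicate. IC50 read graphically from the % scavenging versus concentration plot.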
On the technique in general: DPPH is a stable violet radical that fades when it is reduced.

Data set [13] can be described thus: Antioxidant activity assessed as hydroxyl radical scavenging activity after 15 mins. Format: functional. The gist of the method: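 Deoxyribose degradation mix: 2-deoxy-2-ribose 2.8 mM, KH2PO4–KOH 20 mM pH 7.4, FeCl3, EDTA, H2O2 1.0 mM, ascorbic acid, plus compound in methanol. Incubated 1 h at 37 °C. A 0.5 ml aliquot taken with 1 ml 2.8% TCA and 1 ml 1% TBA, heated 90 °C for 15 min, cooled, A532 read. % inhibition against blank.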

Data set [14] deals with Brain. Briefly: Antioxidant activity against lipid peroxidation in Wister rat brain homogenates assessed as thiobarbituric acid reactive substance formation after 30 mins by spectrophotometer analysis. Format: functional, tissue-based. The note with it: 0.5 h. Put shortly:
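Whole brain minus cerebellum from overnight-fasted rats of either sex, 200–220 g. Homogenized 10% w/v in 0.15 M KCl and spun at 800 rpm for 10 min. Reaction incubated 37 °C for 30 min, then TBA:TCA (1:1) and BHT added, heated 80 °C for 20 min, cooled, centrifuged, A532 read.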

The nature of data set [15]: Antioxidant activity assessed as trolox equivalents of cupric reducing antioxidant capacity after 30 mins. Format: functional. The gist of the method:
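Mix of 1 ml CuCl2 (10 mM), 1 ml ethanolic neocuproine (7.5 mM), 1 ml ammonium acetate buffer (pH 7.0, 1 M), 1 ml compound or standard solution and 0.1 ml water, total 4.1 ml. A450 read after 30 min against reagent blank. TEAC = ε test/ε Trolox.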

Data set [16] concerns Bacillus subtilis. Briefly: Antimicrobial activity against Bacillus subtilis MTCC 441 at 200 ug/ml after 24 hrs by cup plate method. Format: functional. The note with it: MTCC 441, 24 h, read-out: DIZ.
Data set [17] concerns Staphylococcus aureus. The data set is described as follows: Antimicrobial activity against Staphylococcus aureus MTCC 96 at 200 ug/ml after 24 hrs by cup plate method. Type of data set: functional. The note with it: MTCC 96, 24 h, read-out: DIZ.
The test system of data set [18] is Pseudomonas aeruginosa. The data set is described as follows: Antimicrobial activity against Pseudomonas aeruginosa MTCC 1688 at 200 ug/ml after 24 hrs by cup plate method. Format: functional. Particulars: MTCC 1688, 24 h, read-out: DIZ.
The subject of data set [19] is Escherichia coli. The data set is described as follows: Antimicrobial activity against Escherichia coli ESS 2231 at 200 ug/ml after 24 hrs by cup plate method. Type of data set: functional. Particulars: ESS 2231, 24 h, read-out: DIZ.

Values after ≈ are worked out from the molar mass of the structure shown.

As usually defined, the inhibition in vivo is the relative decrease from the control value, in per cent. Broadly, the IC50 is the concentration at which inhibition is half-maximal.

As to `O=C(NCC(=O)N(C(=O)NC1CCCCC1)C1CCCCC1)/C(=C\c1ccccc1)NC(=O)c1ccccc1`, the Activity result in [1] and in [2] was “Non-toxic” throughout. In addition, the inhibition in vivo at 100 mg/kg in data set [3] came to 35.5%; in data set [4], 54%. Moreover, the zone of inhibition at 1000 µg/mL came out at 19.2 mm in [5]; 18.1 mm in data set [6]; 19.4 mm in [7]; 20.2 mm in [8]; 19.1 mm in data set [9]; 20.7 mm in data set [10]. In addition, the LC50 at 24 h in data set [11] came to 6.02 µg/mL (≈ 11.3 µM). Moreover, the values for the IC50 in [12], in data set [13] and in data set [14] were 49.8 µM, 57.1 µM and 58.8 µM, respectively. Also, the TEAC (Trolox equivalents) in [15] amounted to 0.89.
Turning to `CC(C)c1ccc(/C=C(/NC(=O)c2ccccc2)C(=O)NC(CS)C(=O)N(C(=O)NC2CCCCC2)C2CCCCC2)cc1` (centres undefined), the Activity entry in data set [1] and in [2] was “Non-toxic” each time. The results for the inhibition in vivo at 100 mg/kg in data set [3] and in data set [4] were 28.2% and 58.5%, respectively. Besides, the zone of inhibition at 1000 µg/mL in data set [5] came to 15.2 mm; in data set [6], 12.9 mm; in data set [7], 15.4 mm; in data set [8], 11.8 mm; in [9], 14.4 mm; in data set [10] it was 12.2 mm. Moreover, the LC50 at 24 h in [11] worked out at 16.7 µg/mL (≈ 27 µM). Moreover, the concentration for half-maximal inhibition (IC50) in [12] turned out to be 74.7 µM; in data set [13], 82.2 µM; in [14] it was 92.8 µM. In addition, the TEAC (Trolox equivalents) in [15] worked out at 2.36.
With `O=C(NCC(=O)N(C(=O)NC1CCCCC1)C1CCCCC1)/C(=C\c1ccc(O)cc1)NC(=O)c1ccccc1`, the Activity result in data set [1] and in [2] was “Non-toxic” in each case. Further, the inhibition in vivo at 100 mg/kg in data set [3] was 31.5%; in data set [4], 27.6%. In addition, the zone of inhibition at 1000 µg/mL in data set [5] was 22.4 mm; in data set [6] it was 13.4 mm; in data set [7] it was 18.5 mm; in data set [8], 19.8 mm; in data set [9], 12.4 mm; in [10], 13.2 mm. In [11], the LC50 at 24 h was 9.1 µg/mL (≈ 16.6 µM). Besides, the values for the half-inhibitory concentration (IC50) in data set [12], in [13] and in data set [14] were 51 µM, 74.7 µM and 65.6 µM, respectively. The TEAC (Trolox equivalents) in data set [15] came out at 2.91.
As to `O=C(NC(CS)C(=O)N(C(=O)NC1CCCCC1)C1CCCCC1)/C(=C\c1ccc(O)cc1)NC(=O)c1ccccc1` (centres undefined), the Activity result in [1] and in data set [2] was “Non-toxic” in each case. Moreover, the inhibition in vivo at 100 mg/kg in [3] came out at 41.3%; in data set [4] it was 43.2%. For the same molecule, the zone of inhibition at 1000 µg/mL in data set [5] was found to be 24.4 mm; in [6], 24.8 mm; in [7], 20.7 mm; in [8], 23.5 mm; in [9], 24.5 mm; in data set [10], 26.6 mm. In addition, in data set [11], the LC50 at 24 h stood at 4.38 µg/mL (≈ 7.39 µM). In addition, the IC50 in [12] came out at 47.2 µM; in data set [13], 54 µM; in [14] it was 54.4 µM. Moreover, the TEAC (Trolox equivalents) in data set [15] turned out to be 3.91.
On to `CC1(C)S[C@@H]2[C@H](NC(=O)[C@H](N)c3ccc(O)cc3)C(=O)N2[C@H]1C(=O)O` [AMOXICILLIN], for which the zone of inhibition at 200 µg/mL in data set [16] was 21.2 mm; in [17] it was 22 mm; in data set [18], 21.4 mm; in data set [19], 22.6 mm.
